{"source": "ChEMBL document CHEMBL1629581", "about": "“Diverse cytomegalovirus UL27 mutations adapt to loss of viral UL97 kinase activity under maribavir” (Antimicrob Agents Chemother, 2009)", "key": {"[1]": {"test_system": "Human betaherpesvirus 5", "experiment": "Antiviral activity against Human cytomegalovirus clinical T2294 harboring UL97 T409 mutant gene with UL27 E22stop mutant gene by SEAP yield reduction assay relative to wild type", "assay_type": "functional"}, "[2]": {"test_system": "Human betaherpesvirus 5", "experiment": "Antiviral activity against Human cytomegalovirus T3037 expressing UL27 kinase with L426F mutant gene by SEAP yield reduction assay", "assay_type": "functional, organism-based", "settings": "Human betaherpesvirus 5, T3037", "outline": "(§1)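 Cell-free virus was put on 6-day-old human embryonic lung fibroblast monolayers at MOI 0.01 to 0.02 and cultured 6 days across a maribavir range (six wells per assay). Supernatant SEAP was read by chemiluminescent substrate, and EC50 was derived by curve fitting. Values are the mean and standard error of at least 12 replicates over at least four dates. T2211 was run alongside on every date.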"}, "[3]": {"test_system": "Human betaherpesvirus 5", "experiment": "Ratio of EC50 for Human cytomegalovirus T3020 expressing UL27 kinase with E22stop gene to EC50 for Human cytomegalovirus T2211 expressing wild type UL27 gene", "assay_type": "functional", "outline": "(§2)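 Each strain's maribavir EC50 comes from a 6-day SEAP yield reduction in human embryonic lung fibroblasts at MOI 0.01 to 0.02, fitted from supernatant chemiluminescence over at least 12 replicates on at least four dates. It is expressed relative to the EC50 of baseline strain T2211 assayed simultaneously on the same setup dates.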"}, "[4]": {"test_system": "Human betaherpesvirus 5", "experiment": "Antiviral activity against Human cytomegalovirus T2981 expressing UL27 kinase with W153R mutant gene by SEAP yield reduction assay", "assay_type": "functional, organism-based", "settings": "Human betaherpesvirus 5, T2981", "outline": "as §1"}, "[5]": {"test_system": "Human betaherpesvirus 5", "experiment": "Antiviral activity against Human cytomegalovirus T3019 expressing UL27 kinase with 218delC mutant gene by SEAP yield reduction assay", "assay_type": "functional, organism-based", "settings": "Human betaherpesvirus 5, T3019", "outline": "as §1"}, "[6]": {"test_system": "Human betaherpesvirus 5", "experiment": "Ratio of EC50 for Human cytomegalovirus T2867 expressing UL27 kinase with A269T mutant gene to EC50 for Human cytomegalovirus T2211 expressing wild type UL27 gene", "assay_type": "functional", "outline": "as §2"}, "[7]": {"test_system": "Human betaherpesvirus 5", "experiment": "Ratio of EC50 for Human cytomegalovirus T3053 expressing UL27 kinase with V353E mutant gene to EC50 for Human cytomegalovirus T2211 expressing wild type UL27 gene", "assay_type": "functional", "outline": "as §2"}, "[8]": {"test_system": "Human betaherpesvirus 5", "experiment": "Ratio of EC50 for Human cytomegalovirus T2898 expressing UL27 kinase with W362stop gene N289D, D298G, N300G, P307L, V310A, D351N, I367V mutant gene to EC50 for Human cytomegalovirus T2211 expressing wild type UL27 gene", "assay_type": "functional", "outline": "as §2"}, "[9]": {"test_system": "Human betaherpesvirus 5", "experiment": "Ratio of EC50 for Human cytomegalovirus T2890 expressing UL97 kinase with V353A mutant gene to EC50 for Human cytomegalovirus T2211 expressing wild type UL27 gene", "assay_type": "functional", "outline": "as §2"}, "[10]": {"test_system": "Human betaherpesvirus 5", "experiment": "Antiviral activity against Human cytomegalovirus clinical isolate C076 harboring UL97 V353A mutant gene with UL27 del 301 to 311 codon by SEAP yield reduction assay relative to wild type", "assay_type": "functional"}, "[11]": {"test_system": "Human betaherpesvirus 5", "experiment": "Antiviral activity against Human cytomegalovirus T2931 expressing UL27 kinase 301 to 311 deletion with frame shift mutation at 311 codon by SEAP yield reduction assay", "assay_type": "functional, organism-based", "settings": "Human betaherpesvirus 5, T2931", "outline": "as §1"}, "[12]": {"test_system": "Human betaherpesvirus 5", "experiment": "Antiviral activity against Human cytomegalovirus T3053 expressing UL27 kinase with V353E mutant gene by SEAP yield reduction assay", "assay_type": "functional, organism-based", "settings": "Human betaherpesvirus 5, T3053", "outline": "as §1"}, "[13]": {"test_system": "Human betaherpesvirus 5", "experiment": "Antiviral activity against Human cytomegalovirus T2767 expressing UL27 kinase with L193Fmutant gene by SEAP yield reduction assay", "assay_type": "functional, organism-based", "settings": "Human betaherpesvirus 5, T2767", "outline": "as §1"}, "[14]": {"test_system": "Human betaherpesvirus 5", "experiment": "Antiviral activity against Human cytomegalovirus clinical T2294 harboring UL97 T409 mutant gene with UL27 V353E mutant gene by SEAP yield reduction assay relative to wild type", "assay_type": "functional"}, "[15]": {"test_system": "Human betaherpesvirus 5", "experiment": "Ratio of EC50 for Human cytomegalovirus T2931 expressing UL27 kinase 301 to 311 deletion with frame shift mutation at 311 codon to EC50 for Human cytomegalovirus T2211 expressing wild type UL27 gene", "assay_type": "functional", "outline": "as §2"}, "[16]": {"test_system": "Human betaherpesvirus 5", "experiment": "Antiviral activity against Human cytomegalovirus clinical T2294 harboring UL97 T409M mutant gene with UL27 W153R mutant gene by SEAP yield reduction assay relative to wild type", "assay_type": "functional"}, "[17]": {"test_system": "Human betaherpesvirus 5", "experiment": "Antiviral activity against Human cytomegalovirus T3020 expressing UL27 kinase with E22stop gene by SEAP yield reduction assay", "assay_type": "functional, organism-based", "settings": "Human betaherpesvirus 5, T3020", "outline": "as §1"}, "[18]": {"test_system": "Human betaherpesvirus 5", "experiment": "Ratio of EC50 for Human cytomegalovirus T3037 expressing UL27 kinase with L426F mutant gene to EC50 for Human cytomegalovirus T2211 expressing wild type UL27 gene", "assay_type": "functional", "outline": "as §2"}, "[19]": {"test_system": "Human betaherpesvirus 5", "experiment": "Antiviral activity against Human cytomegalovirus T2890 expressing UL97 kinase with V353A mutant gene by SEAP yield reduction assay", "assay_type": "functional, organism-based", "settings": "Human betaherpesvirus 5, T2890", "outline": "as §1"}, "[20]": {"test_system": "Human betaherpesvirus 5", "experiment": "Ratio of EC50 for Human cytomegalovirus T2767 expressing UL27 kinase with L193Fmutant gene to EC50 for Human cytomegalovirus T2211 expressing wild type UL27 gene", "assay_type": "functional", "outline": "as §2"}, "[21]": {"test_system": "Human betaherpesvirus 5", "experiment": "Antiviral activity against 0.01 to 0.02 MOI of Human cytomegalovirus T2898 expressing UL27 kinase with W362stop gene N289D, D298G, N300G, P307L, V310A, D351N, I367V mutant gene assessed as growth inhibition at day 6 by SEAP yield reduction assay relative to control", "assay_type": "functional, organism-based"}, "[22]": {"test_system": "Human betaherpesvirus 5", "experiment": "Antiviral activity against 0.01 to 0.02 MOI of Human cytomegalovirus T2867 expressing UL27 kinase with A269T mutant gene assessed as growth inhibition at day 6 by SEAP yield reduction assay relative to control", "assay_type": "functional, organism-based"}, "[23]": {"test_system": "Human betaherpesvirus 5", "experiment": "Antiviral activity against Human cytomegalovirus T2867 expressing UL27 kinase with A269T mutant gene by SEAP yield reduction assay", "assay_type": "functional, organism-based", "settings": "Human betaherpesvirus 5, T2867", "outline": "as §1"}, "[24]": {"test_system": "Human betaherpesvirus 5", "experiment": "Ratio of EC50 for Human cytomegalovirus T2899 expressing wild type UL27 kinase with N289D, D298G, N300G, P307L,V310A, D351N, I367V mutant gene to EC50 for Human cytomegalovirus T2211 expressing wild type UL27 gene", "assay_type": "functional", "outline": "as §2"}, "[25]": {"test_system": "Human betaherpesvirus 5", "experiment": "Antiviral activity against Human cytomegalovirus T2899 expressing wild type UL27 kinase with N289D, D298G, N300G, P307L,V310A, D351N, I367V mutant gene by SEAP yield reduction assay", "assay_type": "functional, organism-based", "settings": "Human betaherpesvirus 5, T2899", "outline": "as §1"}, "[26]": {"test_system": "Human betaherpesvirus 5", "experiment": "Antiviral activity against 0.01 to 0.02 MOI of Human cytomegalovirus T2266 harboring UL97 deletion of 537 through the end mutant gene assessed as growth inhibition at day 6 by SEAP yield reduction assay relative to control", "assay_type": "functional, organism-based"}, "[27]": {"test_system": "Human betaherpesvirus 5", "experiment": "Ratio of EC50 for Human cytomegalovirus T3019 expressing UL27 kinase with 218delC mutant gene to EC50 for Human cytomegalovirus T2211 expressing wild type UL27 gene", "assay_type": "functional", "outline": "as §2"}, "[28]": {"test_system": "Human betaherpesvirus 5", "experiment": "Antiviral activity against 0.01 to 0.02 MOI of Human cytomegalovirus T2931 expressing UL27 kinase 301 to 311 deletion with frame shift mutation at 311 codon assessed as growth inhibition at day 6 by SEAP yield reduction assay relative to control", "assay_type": "functional, organism-based"}, "[29]": {"test_system": "Human betaherpesvirus 5", "experiment": "Antiviral activity against Human cytomegalovirus T2898 expressing UL27 kinase with W362stop gene N289D, D298G, N300G, P307L, V310A, D351N, I367V mutant gene by SEAP yield reduction assay", "assay_type": "functional, organism-based", "settings": "Human betaherpesvirus 5, T2898", "outline": "as §1"}, "[30]": {"test_system": "Human betaherpesvirus 5", "experiment": "Ratio of EC50 for Human cytomegalovirus T2981 expressing UL27 kinase with W153R mutant gene to EC50 for Human cytomegalovirus T2211 expressing wild type UL27 gene", "assay_type": "functional", "outline": "as §2"}, "[31]": {"test_system": "Human betaherpesvirus 5", "experiment": "Antiviral activity against 0.01 to 0.02 MOI of Human cytomegalovirus T2899 expressing wild type UL97 kinase with N289D, D298G, N300G, P307L,V310A, D351N, I367V mutant gene assessed as growth inhibition at day 6 by SEAP yield reduction assay relative to control", "assay_type": "functional, organism-based"}, "[32]": {"test_system": "Human betaherpesvirus 5", "experiment": "Antiviral activity against Human cytomegalovirus T2211 expressing wild type UL27 kinase by SEAP yield reduction assay", "assay_type": "functional, organism-based", "settings": "Human betaherpesvirus 5, T2211", "outline": "as §1"}}, "note": "Active and inactive are the calls of the source. The rule behind the calls is not given here."}
{"smiles": "CC(C)Nc1nc2cc(Cl)c(Cl)cc2n1[C@H]1O[C@@H](CO)[C@H](O)[C@@H]1O", "note": "[MARIBAVIR]", "values": [{"measurement": "fold change (FC)", "setting": "[1]", "result": 15}, {"measurement": "EC50", "setting": "[2]", "result": 210, "unit": "nM"}, {"measurement": "Ratio EC50", "setting": "[3]", "result": 2}, {"measurement": "EC50", "setting": "[4]", "result": 160, "unit": "nM"}, {"measurement": "EC50", "setting": "[5]", "result": 230, "unit": "nM"}, {"measurement": "Ratio EC50", "setting": "[6]", "result": 2}, {"measurement": "Ratio EC50", "setting": "[7]", "result": 2.1}, {"measurement": "Ratio EC50", "setting": "[8]", "result": 2.2}, {"measurement": "Ratio EC50", "setting": "[9]", "result": 16}, {"measurement": "fold change (FC)", "setting": "[10]", "result": 15}, {"measurement": "EC50", "setting": "[11]", "result": 290, "unit": "nM"}, {"measurement": "EC50", "setting": "[12]", "result": 200, "unit": "nM"}, {"measurement": "EC50", "setting": "[13]", "result": 240, "unit": "nM"}, {"measurement": "fold change (FC)", "setting": "[14]", "result": 15}, {"measurement": "Ratio EC50", "setting": "[15]", "result": 3.1}, {"measurement": "fold change (FC)", "setting": "[16]", "result": 15}, {"measurement": "EC50", "setting": "[17]", "result": 190, "unit": "nM"}, {"measurement": "Ratio EC50", "setting": "[18]", "result": 2.2}, {"measurement": "EC50", "setting": "[19]", "result": 1480, "unit": "nM"}, {"measurement": "Ratio EC50", "setting": "[20]", "result": 2.6}, {"measurement": "inhibition", "setting": "[21]", "result": "Active"}, {"measurement": "inhibition", "setting": "[22]", "result": "Active"}, {"measurement": "EC50", "setting": "[23]", "result": 190, "unit": "nM"}, {"measurement": "Ratio EC50", "setting": "[24]", "result": 0.9}, {"measurement": "EC50", "setting": "[25]", "result": 84, "unit": "nM"}, {"measurement": "inhibition", "setting": "[26]", "result": "Active"}, {"measurement": "Ratio EC50", "setting": "[27]", "result": 2.5}, {"measurement": "inhibition", "setting": "[28]", "result": "Active"}, {"measurement": "EC50", "setting": "[29]", "result": 210, "unit": "nM"}, {"measurement": "Ratio EC50", "setting": "[30]", "result": 1.7}, {"measurement": "inhibition", "setting": "[31]", "result": "Active"}, {"measurement": "EC50", "setting": "[32]", "result": 95, "unit": "nM"}]}
